ChEMBL document CHEMBL2040742, “Predicting and improving the membrane permeability of peptidic small molecules” (J Med Chem, 2012)

What was measured:
Assay type in all cases: ADME, cell-based, Canis lupus familiaris
Settings in all cases: dog
MDCK [1] = assay: Apparent permeability from apical to basal side of MDCK cells expressing MDR1 at 2 uM by LC-MS/MS analysis
Outline: (§1)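 MDR1-MDCK monolayers grown on PET inserts (seeded 2 × 10⁵ cells/cm², 4-6 days to confluence). Compound diluted from 10 mM stock into HBSS pH 7.4 to 2 μM, dosed apically or basolaterally. Analyte quantified by LC-MS/MS as analyte/IS peak area ratio. Papp from 0.084 cm² monolayer area and initial donor concentration. Triplicate, reported as means.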

MDCK [2] = assay: Efflux ratio of apparent permeability from basal to apical side to apical to basal side of MDCK cells expressing MDR1 at 2 uM by LC-MS/MS analysis
MDCK [3] = assay: Apparent permeability from basal to apical side of MDCK cells expressing MDR1 at 2 uM by LC-MS/MS analysis; outline: as §1

Papp (MDCK [1]) | Ratio (MDCK [2]) | Papp (MDCK [3]) | Compound
0.51 ×10⁻⁶ cm/s | 5.8 | 2.94 ×10⁻⁶ cm/s | N#CCNC(=O)[C@H](Cc1c[nH]cn1)NC(=O)OCc1ccccc1
24.6 ×10⁻⁶ cm/s | 0.86 | 21.1 ×10⁻⁶ cm/s | NC(=O)[C@H](Cc1ccccc1)NC(=O)OCc1ccccc1
4.31 ×10⁻⁶ cm/s | 3.1 | 13.4 ×10⁻⁶ cm/s | NC(=O)[C@H](Cc1ccncc1)NC(=O)OCc1ccccc1
